This is an account of results in ChEMBL document CHEMBL3621102, “Structure-activity study of quinazoline derivatives leading to the discovery of potent EGFR-T790M inhibitors” (Eur J Med Chem, 2015).

In data set [1] the target is Epidermal growth factor receptor (Homo sapiens, UniProt P00533). As to the kind of experiment: Inhibition of EGFR (unknown origin) by ELISA method. A general note: ELISA stands for enzyme-linked immunosorbent assay.
Data set [2] relates to NCI-H1975. The experiment in a line: Antiproliferative activity against human NCI-H1975 cells assessed as growth inhibition. Format: functional. Put shortly:
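NCI-H1975 cells were grown in RPMI with 1 mM sodium pyruvate, 10% FBS and 1% penicillin-streptomycin, under humidified 5% CO₂ at 37 °C. Growth inhibition was read as GI₅₀.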

Data set [3] has as its system NCI-H1975. As to the kind of experiment: Antitumor activity against human NCI-H1975 cells xenografted in BALB/c mouse assessed as tumor growth inhibition at 20 mg/kg po, qd for 21 days relative to control. It counts as functional. In a few lines: (§1)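 Athymic mice received 2 × 10⁶ tumour cells subcutaneously in the right flank. At 100–300 mm³ they were randomised to control and treatment groups (n = 6); controls received vehicle alone. Tumour volume = length × width²/2 and RTV = Vt/V0.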
A general note: Xenograft models place foreign cells or tissue in a host animal.

The subject of data set [4] is Mus musculus. The experiment in a line: Toxicity in NCI-H1975 xenografted BALB/c mouse assessed as body weight loss at 20 mg/kg po, qd for 21 days. It counts as organism-based. The following applies: in vivo, 504 h. In a few lines: (§2)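 Athymic mice bearing subcutaneous right-flank xenografts (2 × 10⁶ cells, dosed at 100–300 mm³; n = 6 per group; vehicle controls). Health was observed daily and body weight measured on indicated days. Body weight change (%) = (Wt/W0 − 1) × 100 against predosing weight, given as group mean ± SEM.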

Data set [5] in a line: Toxicity in NCI-H1975 xenografted BALB/c mouse assessed as induction of mouse mortality at 20 mg/kg po, qd for 7 days. It counts as organism-based. The settings on record: in vivo. In a few lines:
(§3)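 Athymic mice received 2 × 10⁶ NCI-H1975 cells subcutaneously in the right flank. When tumours reached 100–300 mm³, mice were randomised into control and treatment groups (n = 6 per group), and controls got vehicle alone. Health was checked daily, and body weight and tumour size were measured on set days during treatment.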

The test system of data set [6] is NCI-H1975. The experiment in a line: Antitumor activity against human NCI-H1975 cells xenografted in BALB/c mouse assessed as tumor growth inhibition at 8 mg/kg po, qd for 21 days. Format: functional, organism-based. In a few lines: as §1
The subject of data set [7] is Mus musculus. The experiment in a line: Toxicity in NCI-H1975 xenografted BALB/c mouse assessed as body weight loss at 8 mg/kg po, qd for 21 days. Format: organism-based. The following applies: in vivo, 504 h. Put shortly: as §2
The subject of data set [8] is Mus musculus. As to the kind of experiment: Toxicity in NCI-H1975 xenografted BALB/c mouse assessed as induction of weakness at 8 mg/kg po, qd for 21 days. Format: organism-based. The settings on record: in vivo, 504 h. Put shortly: as §2
Data set [9] has as its system Mus musculus. The experiment in a line: Toxicity in NCI-H1975 xenografted BALB/c mouse assessed as induction of lethargy at 8 mg/kg po, qd for 21 days. Format: organism-based. The following applies: in vivo, 504 h. Put shortly: as §2
For data set [10], the system named is Mus musculus. As to the kind of experiment: Toxicity in NCI-H1975 xenografted BALB/c mouse assessed as induction of eye disease at 8 mg/kg po, qd for 21 days. Format: organism-based. The following applies: in vivo, 504 h. Put shortly:
as §2

The subject of data set [11] is Mus musculus. The experiment in a line: Toxicity in NCI-H1975 xenografted BALB/c mouse assessed as induction of exfoliative skin disorder at 8 mg/kg po, qd for 21 days. It counts as organism-based. The settings on record: in vivo, 504 h. Put shortly:
as §2

Data set [12] in a line: Toxicity in NCI-H1975 xenografted BALB/c mouse assessed as induction of mouse mortality at 8 mg/kg po, qd for 9 days. Format: organism-based. The settings on record: in vivo. In a few lines:
as §3

The subject of data set [13] is NCI-H1975. The experiment in a line: Antitumor activity against human NCI-H1975 cells xenografted in BALB/c mouse assessed as tumor growth inhibition at 30 mg/kg po, qd for 21 days relative to control. It counts as functional, organism-based. In a few lines:
as §1

In data set [14] the test system is A-431. As to the kind of experiment: Antitumor activity against human A431 cells xenografted in BALB/c mouse assessed as tumor growth inhibition at 5 mg/kg po, qd for 18 days. It counts as functional, organism-based. In a few lines:
as §1

The subject of data set [15] is HCC827. As to the kind of experiment: Antitumor activity against human HCC827 cells xenografted in BALB/c mouse assessed as tumor growth inhibition at 5 mg/kg po, qd for 12 days. It counts as functional, organism-based. Put shortly:
as §1

For data set [16], the system named is Mus musculus. The experiment in a line: Toxicity in NCI-H1975 xenografted BALB/c mouse assessed as body weight loss at 10 mg/kg po, qd for 21 days. Format: organism-based. The settings on record: in vivo, 504 h. In a few lines:
as §2

The test system of data set [17] is Mus musculus. The experiment in a line: Toxicity in NCI-H1975 xenografted BALB/c mouse at 10 mg/kg po, qd for 7 days measured after drug cessation. Format: organism-based. The following applies: in vivo, 168 h. Put shortly:
as §2

Data set [18] is described as follows: Toxicity in NCI-H1975 xenografted BALB/c mouse assessed as induction of mouse mortality at 10 mg/kg po, qd for days. Format: organism-based. The settings on record: in vivo. In a few lines:
as §3

Data set [19] concerns Mus musculus. As to the kind of experiment: Toxicity in NCI-H1975 xenografted BALB/c mouse assessed as body weight change at 20 mg/kg po, qd for 21 days. It counts as organism-based. The settings on record: in vivo, 504 h. In a few lines: as §2
Data set [20] relates to A-431. The experiment in a line: Antitumor activity against human A431 cells xenografted in BALB/c mouse assessed as tumor growth inhibition at 10 mg/kg po, qd for 18 days. Format: functional, organism-based. In a few lines:
as §1

Data set [21] has as its system Mus musculus. As to the kind of experiment: Toxicity in human A431 cells xenografted BALB/c mouse assessed as body weight loss at 5 and 10 mg/kg po, qd for 18 days. The settings on record: in vivo, 432 h. Format: organism-based, A-431. Put shortly:
as §2

A short description of data set [22]: AUC (0 to 24 hrs) in Sprague-Dawley rat at 1 mg/kg, iv by LC/MS/MS method. Format: ADME, organism-based. Also noted: time < 24 hr, dose 1 mg/kg, route intravenous. The settings on record: in vivo. In a few lines:
(§4)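 Male Sprague-Dawley rats (n = 3) dosed once at 1 mg/kg iv via tail vein, or once at 5 mg/kg by oral gavage, using the same formulation. Serial blood samples were taken over 24 h. Plasma levels were measured by LC/MS/MS (C18 column, 10 mM ammonium formate-0.1% formic acid water/methanol 10/90, ESI positive). Parameters were derived by noncompartmental analysis.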

Data set [23] in a line: AUC (0 to infinity) in Sprague-Dawley rat at 1 mg/kg, iv by LC/MS/MS method. Format: ADME, organism-based. More on the design: dose 1 mg/kg, time infinity, route intravenous. The following applies: in vivo. In a few lines:
as §4

Data set [24] can be described thus: Mean residence time in Sprague-Dawley rat at 1 mg/kg, iv incubated for 24 hrs by LC/MS/MS method. It counts as ADME, organism-based. The following applies: in vivo. Put shortly:
as §4

The nature of data set [25]: Elimination half-life in Sprague-Dawley rat at 1 mg/kg, iv incubated for 24 hrs by LC/MS/MS method. It counts as ADME, organism-based. The following applies: in vivo, read-out: beta t1/2 (converted). Put shortly: as §4
Data set [26] can be described thus: Clearance in Sprague-Dawley rat at 1 mg/kg, iv incubated for 24 hrs by LC/MS/MS method. It counts as ADME, organism-based. The settings on record: in vivo. In a few lines: as §4
The nature of data set [27]: Apparent volume of distribution in Sprague-Dawley rat at 1 mg/kg, iv incubated for 24 hrs by LC/MS/MS method. Format: ADME, organism-based. The following applies: in vivo, read-out: Vd(app). In a few lines: as §4
Data set [28] can be described thus: Bioavailability in Sprague-Dawley rat at 1 mg/kg, iv incubated for 24 hrs by LC/MS/MS method. It counts as ADME, organism-based. The settings on record: in vivo. In a few lines:
as §4

Data set [29] deals with Mus musculus. As to the kind of experiment: Toxicity in human HCC827 cells xenografted BALB/c mouse assessed as body weight loss at 5 mg/kg po, qd for 12 days. Format: organism-based. The following applies: in vivo, 288 h. In a few lines:
as §2

Data set [30] has as its system Mus musculus. As to the kind of experiment: Toxicity in human A431 cells xenografted BALB/c mouse assessed as induction of exfoliative skin disorders at 5 and 10 mg/kg po, qd for 18 days. Format: organism-based, A-431. The following applies: in vivo, 432 h. In a few lines:
as §2

In data set [31] the test system is Mus musculus. As to the kind of experiment: Toxicity in human A431 cells xenografted BALB/c mouse assessed as induction of eye diseases at 5 and 10 mg/kg po, qd for 18 days. The settings on record: in vivo, 432 h. It counts as organism-based, A-431. In a few lines:
as §2

For data set [32], the system named is Mus musculus. As to the kind of experiment: Toxicity in human HCC827 cells xenografted BALB/c mouse assessed as induction of eye disease at 5 mg/kg po, qd for 12 days. Format: organism-based. The settings on record: in vivo, 288 h. In a few lines:
as §2

The test system of data set [33] is Mus musculus. As to the kind of experiment: Toxicity in human HCC827 cells xenografted BALB/c mouse assessed as induction of exfoliative skin disorders at 5 mg/kg po, qd for 12 days. It counts as organism-based. The settings on record: in vivo, 288 h. Put shortly: as §2

Active and inactive are the calls of the source. The rule behind the calls is not given here. Where only a bound is given, the exact number is not on record here.

Chain of Epidermal growth factor receptor (P00533 whole entry): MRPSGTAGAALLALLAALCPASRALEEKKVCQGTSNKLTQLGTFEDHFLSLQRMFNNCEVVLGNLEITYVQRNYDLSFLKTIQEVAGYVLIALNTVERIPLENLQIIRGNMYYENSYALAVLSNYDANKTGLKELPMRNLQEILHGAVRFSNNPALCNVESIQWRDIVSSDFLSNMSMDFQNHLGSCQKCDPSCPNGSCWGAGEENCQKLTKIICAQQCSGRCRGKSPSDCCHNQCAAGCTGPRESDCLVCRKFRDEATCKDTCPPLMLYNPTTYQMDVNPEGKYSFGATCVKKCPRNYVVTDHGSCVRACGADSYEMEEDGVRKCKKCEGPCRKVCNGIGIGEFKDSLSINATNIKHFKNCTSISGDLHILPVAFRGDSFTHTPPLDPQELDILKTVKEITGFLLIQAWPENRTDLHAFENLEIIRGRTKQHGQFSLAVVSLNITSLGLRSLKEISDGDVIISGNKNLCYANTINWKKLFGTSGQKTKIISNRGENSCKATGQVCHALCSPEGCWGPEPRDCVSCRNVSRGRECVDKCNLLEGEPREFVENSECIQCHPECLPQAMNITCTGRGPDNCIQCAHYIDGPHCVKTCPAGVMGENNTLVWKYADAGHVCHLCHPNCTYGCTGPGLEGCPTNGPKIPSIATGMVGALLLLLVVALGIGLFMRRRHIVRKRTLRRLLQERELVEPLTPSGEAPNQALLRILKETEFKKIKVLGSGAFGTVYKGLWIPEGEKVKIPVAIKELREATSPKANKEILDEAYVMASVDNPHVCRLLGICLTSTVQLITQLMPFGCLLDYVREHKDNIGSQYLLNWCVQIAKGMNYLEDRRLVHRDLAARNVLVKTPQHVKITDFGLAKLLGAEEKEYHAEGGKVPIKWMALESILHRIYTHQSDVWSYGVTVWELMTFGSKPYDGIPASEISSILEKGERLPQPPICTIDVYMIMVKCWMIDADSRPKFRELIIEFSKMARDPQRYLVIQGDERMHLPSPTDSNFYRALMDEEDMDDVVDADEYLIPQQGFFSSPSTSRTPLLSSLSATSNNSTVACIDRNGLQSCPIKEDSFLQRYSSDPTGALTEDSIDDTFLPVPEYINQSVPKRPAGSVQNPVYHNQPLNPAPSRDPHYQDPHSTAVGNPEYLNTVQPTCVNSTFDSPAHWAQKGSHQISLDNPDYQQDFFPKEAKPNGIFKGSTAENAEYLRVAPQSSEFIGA

Consider `C#Cc1cccc(Nc2ncnc3cc(OCC)c(NC(=O)/C=C/CN(C)C4CC4)cc23)c1`, for which it took 2.4 nM to reach half-maximal inhibition in data set [1] (IC50). Moreover, the GI50 in data set [2] is 41 nM. Besides, the TGI result in data set [3] was “Active”. In data set [4], the Activity result was “Toxic”. In addition, in data set [5], the mortality at 168 h is > 50%.
On to `COc1cc2ncnc(Nc3ccc(F)c(Cl)c3)c2cc1NC(=O)/C=C/CNC1CC1`, for which the midpoint of inhibition in [1], the IC50, lay at 2.1 nM. The GI50 in data set [2] came out at 11.2 nM. The TGI result in data set [6] is “Active”. Further, the Activity result in data set [7], in data set [8], in data set [9], in data set [10] and in [11] was “Toxic” in each case. For the same molecule, in data set [12], the mortality at 216 h was > 50%.
Turning to `CN(C)C/C=C/C(=O)Nc1cc2c(Nc3ccc(F)c(Cl)c3)ncnc2cc1O[C@H]1CCOC1`, the TGI entry in data set [13], in [14] and in data set [15] was “Active” in each case.
Consider `C#Cc1cccc(Nc2ncnc3cc(OCC)c(NC(=O)/C=C/CNC4CC4)cc23)c1`, for which, in [1], the IC50 was found to be 4.2 nM. Also, the GI50 in [2] was found to be 16.5 nM. Moreover, the Activity entry in data set [16] was “Toxic”; in data set [17], “Non-toxic”. Also, the mortality in [18] is > 50%.
`C#Cc1cccc(Nc2ncnc3cc(O[C@H]4CCOC4)c(NC(=O)/C=C/CNC4CC4)cc23)c1` yielded an IC50 in [1] of 5.6 nM. Besides, in data set [2], the GI50 was 16.1 nM. The TGI result in data set [3], in data set [15] and in data set [20] was “Active” throughout. Moreover, the Activity entry in [19], in data set [21], in [29], in data set [30], in data set [31] and in data set [32] was “Non-toxic” in each case. Also, the Activity entry in [33] is on record as “Non-toxic”. The TGI result in data set [14] was “inactive”. Moreover, the AUC(0-t) at 24 h in data set [22] came to 471 ng·h/mL. The molecule further yielded an AUC(0-inf) in [23] of 480 ng·h/mL. In data set [24], this molecule gave an MRT of 1.7 h. In addition, the half-life in data set [25] was 2.3 h. Moreover, the clearance in data set [26] was 50 mL/min/kg. For the same molecule, the Vd in [27] stood at 2.2 L/kg. Besides, the bioavailability in data set [28] is 37.9%.

Broadly, the IC50 is the midpoint of a concentration-inhibition curve. High values mean weaker potency, low ones greater potency. The GI50 is the concentration that inhibits growth by half. The mortality is the share of the test organisms that died. As a reminder, the AUC(0-t) is the area under the concentration-time curve up to a stated or last time point. As usually defined, the AUC(0-inf) is total exposure, with the tail of the curve extrapolated. Read a low AUC(0-inf) as less exposure. In general, MRT refers to a mean duration of stay, worked out from the concentration-time curve. What is called clearance is the rate of elimination divided by the concentration. Read a low clearance as a low capacity for elimination. By bioavailability is commonly meant the share of a dose that reaches the circulation, judged against a reference dose that is usually intravenous. A lower bioavailability goes with little systemic uptake.
